From ChEMBL document CHEMBL4433211, “Discovery of the First-in-Class GSK-3β/HDAC Dual Inhibitor as Disease-Modifying Agent To Combat Alzheimer's Disease” (ACS Med Chem Lett, 2019)
The source made the active and inactive calls. The calls are words filed in the database; no cut-off is given here.

What was measured:
SH-SY5Y [1] = experiment: Induction of neurogenesis in human SH-SY5Y cells assessed as upregulation of GAP43 mRNA at 10 uM incubated for 24 hrs by RT-PCR analysis; assay type: functional, cell-based
Outline: (§1)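 SH-SY5Y cells treated 24 h (10 μM, or 1 μM for one parent compound; retinoic acid positive control); GAP43, N-myc and MAP-2 mRNA measured by RT-PCR, expressed as fold of control.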

SH-SY5Y [2] = experiment: Induction of neurogenesis in human SH-SY5Y cells assessed as upregulation of N-myc mRNA at 10 uM incubated for 24 hrs by RT-PCR analysis; assay type: functional, cell-based; outline: as §1
SH-SY5Y [3] = experiment: Induction of neurogenesis in human SH-SY5Y cells assessed as upregulation of MAP-2 mRNA at 10 uM incubated for 24 hrs by RT-PCR analysis; assay type: functional, cell-based; outline: as §1
SH-SY5Y [4] = experiment: Induction of neurogenesis in human SH-SY5Y cells assessed as stimulation of neurite outgrowth at 10 uM incubated for 72 hrs by phase contrast microscopic analysis; assay type: functional, cell-based
Outline: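 SH-SY5Y cells treated 72 h at 10 μM, retinoic acid (10 μM) as positive control; neurite-bearing cells scored from images taken at 20× magnification.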

[5] = target: T1, Glycogen synthase kinase-3 beta (Homo sapiens, UniProt P49841); experiment: Inhibition of human recombinant GSK3beta using GSM as substrate incubated for 30 mins by luminescence based assay
Target sequence in this assay (P49841 whole entry): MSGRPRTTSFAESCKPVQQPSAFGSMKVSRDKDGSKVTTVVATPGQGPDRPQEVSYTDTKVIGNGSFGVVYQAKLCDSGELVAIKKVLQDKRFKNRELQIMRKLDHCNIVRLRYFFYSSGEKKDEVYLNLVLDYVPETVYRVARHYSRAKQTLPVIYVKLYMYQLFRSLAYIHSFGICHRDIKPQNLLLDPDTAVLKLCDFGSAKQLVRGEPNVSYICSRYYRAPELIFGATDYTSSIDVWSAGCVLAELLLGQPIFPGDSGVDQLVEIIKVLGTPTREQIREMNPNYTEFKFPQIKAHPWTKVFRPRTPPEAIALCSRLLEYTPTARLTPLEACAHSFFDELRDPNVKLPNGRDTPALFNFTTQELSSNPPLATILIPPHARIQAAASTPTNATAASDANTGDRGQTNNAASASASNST

Histone deacetylase 1 = Histone deacetylase 1 (Homo sapiens, UniProt Q13547); experiment: Inhibition of human recombinant his tagged HDAC1 expressed in baculovirus infected […] insect cells up to 30 uM using tertbutyloxycarbonyl (Boc)-(Ac)-Lys-7-amino-4-methylcoumarin as substrate incubated for 1 hr by fluorescence based assay
Chain of Histone deacetylase 1 (Q13547 whole entry): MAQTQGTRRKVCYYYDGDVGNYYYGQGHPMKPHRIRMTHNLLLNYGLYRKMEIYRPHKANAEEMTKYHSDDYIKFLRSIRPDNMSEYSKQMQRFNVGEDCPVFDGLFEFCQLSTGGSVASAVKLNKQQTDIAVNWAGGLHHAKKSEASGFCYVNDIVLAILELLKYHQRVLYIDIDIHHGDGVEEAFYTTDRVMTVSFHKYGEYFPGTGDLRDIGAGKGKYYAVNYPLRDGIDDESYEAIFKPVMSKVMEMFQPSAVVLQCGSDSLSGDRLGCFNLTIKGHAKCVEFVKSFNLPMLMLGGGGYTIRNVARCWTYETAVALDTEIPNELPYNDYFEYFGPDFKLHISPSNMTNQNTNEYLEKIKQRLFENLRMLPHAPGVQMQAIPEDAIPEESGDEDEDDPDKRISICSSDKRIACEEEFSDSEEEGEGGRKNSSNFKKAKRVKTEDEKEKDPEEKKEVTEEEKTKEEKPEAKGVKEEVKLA

[6] = target: T2, Protein deacetylase HDAC6 (Homo sapiens) (UniProt Q9UBN7); experiment: Inhibition of human recombinant his tagged HDAC6 expressed in baculovirus infected […] insect cells up to 30 uM using batcp as substrate incubated for 1 hr by fluorescence based assay
T2 sequence (whole entry): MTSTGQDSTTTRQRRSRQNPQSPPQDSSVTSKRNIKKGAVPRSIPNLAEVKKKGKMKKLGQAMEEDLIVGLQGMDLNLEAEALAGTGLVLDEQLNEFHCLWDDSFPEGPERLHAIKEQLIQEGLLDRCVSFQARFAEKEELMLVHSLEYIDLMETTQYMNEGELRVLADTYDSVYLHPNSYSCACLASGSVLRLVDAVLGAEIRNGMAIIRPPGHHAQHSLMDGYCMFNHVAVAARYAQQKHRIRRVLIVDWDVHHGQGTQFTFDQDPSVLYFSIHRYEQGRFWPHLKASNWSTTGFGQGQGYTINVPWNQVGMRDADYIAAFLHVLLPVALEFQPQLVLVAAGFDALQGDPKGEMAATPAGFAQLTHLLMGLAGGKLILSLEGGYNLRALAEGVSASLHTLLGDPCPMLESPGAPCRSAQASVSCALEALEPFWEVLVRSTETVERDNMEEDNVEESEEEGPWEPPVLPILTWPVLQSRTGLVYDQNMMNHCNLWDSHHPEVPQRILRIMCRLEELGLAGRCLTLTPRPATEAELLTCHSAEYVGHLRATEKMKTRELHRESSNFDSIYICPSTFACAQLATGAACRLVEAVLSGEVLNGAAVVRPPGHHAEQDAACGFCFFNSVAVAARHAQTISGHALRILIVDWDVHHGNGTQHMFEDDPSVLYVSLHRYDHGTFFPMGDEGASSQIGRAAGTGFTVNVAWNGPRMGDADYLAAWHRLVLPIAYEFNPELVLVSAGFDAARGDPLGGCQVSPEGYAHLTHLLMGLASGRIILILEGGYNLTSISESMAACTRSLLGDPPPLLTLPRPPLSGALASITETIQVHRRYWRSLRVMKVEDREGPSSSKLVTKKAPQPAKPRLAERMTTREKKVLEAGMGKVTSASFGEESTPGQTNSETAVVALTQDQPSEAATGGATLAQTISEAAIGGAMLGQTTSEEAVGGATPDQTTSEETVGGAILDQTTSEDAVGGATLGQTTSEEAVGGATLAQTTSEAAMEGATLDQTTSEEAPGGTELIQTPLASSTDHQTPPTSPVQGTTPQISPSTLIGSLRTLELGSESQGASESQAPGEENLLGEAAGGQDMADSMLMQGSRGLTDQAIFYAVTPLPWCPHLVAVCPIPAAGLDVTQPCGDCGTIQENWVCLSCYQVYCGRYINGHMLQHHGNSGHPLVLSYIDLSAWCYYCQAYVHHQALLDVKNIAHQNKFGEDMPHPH

[7] = target: T1, Glycogen synthase kinase-3 beta; experiment: Inhibition of GSK3beta in human SH-SY5Y cells assessed as reduction in copper-induced tau hyperphosphorylation at 10 uM preincubated for 1 hr followed by copper addition and measured after 26 hrs by ELISA; assay type: cell-based; details: in the assay text read “16 hrs” for “26 hrs”
Outline: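 Differentiated SH-SY5Y cells pretreated 1 h with test agent (LiCl 10 mM reference; compounds 10 μM), then copper 400 μM for 16 h; cells scraped, phospho-tau quantified by immunoenzymatic assay at 450 nm; mean ± SEM.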
Target sequence in this assay (P49841 whole entry, looked up): as the sequence (P49841 whole entry) above

Microglia [8] = experiment: Immunomodulatory activity in LPS treated Wistar rat primary microglial cells assessed as decrease in NOS2 expression level at 5 to 50 uM incubated for 24 hrs by western blot analysis; assay type: functional, cell-based
Outline: (§2)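 Primary microglial cells treated 24 h with LPS in presence or absence of test compound; NOS2, MRC1 and TREM2 protein assessed by Western blot, normalized to GAPDH.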

Microglia [9] = experiment: Immunomodulatory activity in LPS treated Wistar rat primary microglial cells assessed as decrease in MRC1 expression level at 5 to 50 uM incubated for 24 hrs by western blot analysis; assay type: functional, cell-based; outline: as §2
Microglia [10] = experiment: Immunomodulatory activity in LPS treated Wistar rat primary microglial cells assessed as effect on TREM2 expression level at 5 to 50 uM incubated for 24 hrs by western blot analysis; assay type: functional, cell-based; outline: as §2
[11] = target: Histone deacetylase (Homo sapiens) (UniProt Q13547+O15379+Q9UBN7+Q92769+Q9UQL6+Q8WUI4+Q9BY41+Q96DB2+P56524+Q9UKV0+Q969S8); experiment: Synergistic inhibition of HDAC in human SH-SY5Y cells assessed as increase in acetylation of alpha-tubulin incubated for 30 hrs in presence of verinostat by Western blot analysis; assay type: cell-based
SH-SY5Y [12] = experiment: Synergistic neuroprotective activity against H2O2-induced cell death in human SH-SY5Y cells at 0.1 uM incubated for 24 hrs in presence of verinostat by MTS assay; assay type: functional, cell-based
Outline: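 SH-SY5Y cells challenged 24 h with H2O2 (25 and 50 μM) in presence of compounds (0.1–10 μM), alone or as a two-compound combination; viability by MTS assay as % of control.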

[13] = system: Cerebellar granule neurone; experiment: Neuroprotective activity against 6-OHDA-induced cell death in Wistar rat primary cerebellar granule neurons at 20 uM preincubated for 6 hrs followed by 6-OHDA addition and measured after 24 hrs in presence of in presence of 5 uM verinostat by MTT assay; assay type: functional, cell-based
Outline: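 Primary differentiated cerebellar granule neurons challenged with 6-OHDA with or without test compound; viability assessed; mean ± SE of at least 3 experiments in quadruplicate, one-way ANOVA with Bonferroni post hoc test.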

Row | IC50 [5] [µM] | inhibition (Histone deacetylase 1) | inhibition [6] | inhibition [7] | inhibition [11] | Compound | Activity (SH-SY5Y [1]) | Activity (SH-SY5Y [2]) | Activity (SH-SY5Y [3]) | Activity (SH-SY5Y [4]) | Activity (Microglia [8]) | Activity (Microglia [9]) | Activity (Microglia [10]) | Activity (SH-SY5Y [12]) | Activity [13]
1 | – | – | – | – | – | CC1=C(/C=C/C(C)=C/C=C/C(C)=C/C(=O)O)C(C)(C)CCC1 | Active | Active | Active | Active | – | – | – | – | –
2 | 20.2 | inactive | inactive | Active | inactive | O=C1NC(=O)c2ccccc21 [PHTHALIMIDE] | Active | inactive | Active | Active | Active | Active | inactive | inactive | Active
